Reference: ChEMBL document CHEMBL1671756, “In vitro and in vivo antifungal susceptibilities of the Mucoralean fungus Cunninghamella” (2010)
Calls of active or inactive are those of the source. The rule behind the calls is not given here.

Experiments:
Format in all cases: functional, organism-based
[1] = tested on: Cunninghamella bertholletiae; assay: Antifungal activity against Cunninghamella bertholletiae UTHSC 04-2581 infected in neutropenic OF1 mouse assessed as increase in mouse survival rate at 0.8 mg/kg, iv qd administered 1 day after infection for 7 days relative to untreated control; design: dose 0.8 mg/kg
In short: (§1)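 Male OF1 mice (~30 g) were made neutropenic with cyclophosphamide 200 mg/kg i.p. plus 5-fluorouracil 150 mg/kg i.v. 1 day before challenge. Challenge was 1 × 10⁴ CFU sporangiospores in 0.2 ml saline via the lateral tail vein. Mice got ceftazidime 5 mg/day s.c. on days 1–7. Dosing started 24 h post-challenge for 7 days. There were 10 mice/group, observed daily for 20 days. Kaplan-Meier analysis with log-rank test.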

[2] = tested on: Cunninghamella bertholletiae; assay: Antifungal activity against Cunninghamella bertholletiae UTHSC 06-1945 infected in neutropenic OF1 mouse assessed as decreased fungal load in kidney at 0.8 mg/kg, iv qd administered 1 day post infection measured after 4 to 5 days relative to untreated control; design: dose 0.8 mg/kg
In short: (§2)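 Neutropenic male OF1 mice (cyclophosphamide 200 mg/kg i.p. plus 5-fluorouracil 150 mg/kg i.v., day −1) were given 1 × 10⁴ CFU sporangiospores i.v. in 0.2 ml saline. Treatment from 24 h: 0.8 mg/kg i.v. or oral doses once daily; 10 mice per group. Killed at day 5 (day 4 if moribund). About half of brain, lungs and kidneys homogenized in saline; 10-fold dilutions plated on PDA for 24 h at 35°C; log₁₀ CFU/g tissue.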

[3] = tested on: Cunninghamella bertholletiae; assay: Antifungal activity against Cunninghamella bertholletiae UTSCH 05-2275 infected in diabetic OF1 mouse assessed as decreased fungal load in kidney at 0.8 mg/kg, iv qd administered 1 day post infection measured after 4 to 5 days relative to untreated control; design: dose 0.8 mg/kg
In short: (§3)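 Diabetic OF1 mice (streptozocin 210 mg/kg i.p.; glucose >250 mg/dl) were infected i.v. with 1 × 10⁵ CFU, with ceftazidime cover. Ten per group were treated from day 1 and killed day 5, or day 4 if moribund. Half-organ homogenates (brain, lung, kidney) in 1 ml saline were serially diluted 10-fold on PDA, incubated 24 h at 35°C, and reported as log₁₀ CFU/g tissue.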

[4] = tested on: Cunninghamella bertholletiae; assay: Antifungal activity against Cunninghamella bertholletiae UTHSC 06-1945 infected in neutropenic OF1 mouse assessed as increase in mouse survival rate at 0.8 mg/kg, iv qd administered 1 day after infection; design: dose 0.8 mg/kg; in short: as §1
[5] = tested on: Cunninghamella bertholletiae; assay: Antifungal activity against Cunninghamella bertholletiae UTHSC 03-2241 infected in neutropenic OF1 mouse assessed as increase in mouse survival rate at 0.8 mg/kg, iv qd administered 1 day after infection for 7 days relative to untreated control; design: dose 0.8 mg/kg; in short: as §1
[6] = tested on: Cunninghamella bertholletiae; assay: Antifungal activity against Cunninghamella bertholletiae UTSCH 05-2275 infected in diabetic OF1 mouse assessed as decreased fungal load in lung at 0.8 mg/kg, iv qd administered 1 day post infection measured after 4 to 5 days relative to untreated control; design: dose 0.8 mg/kg; in short: as §3
[7] = tested on: Cunninghamella bertholletiae; assay: Antifungal activity against Cunninghamella bertholletiae UTHSC 03-2241 infected in neutropenic OF1 mouse assessed as increase in mouse survival rate at 60 mg/kg, po qd administered 1 day after infection; design: dose 60 mg/kg
In short: (§4)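 Male OF1 mice, about 30 g, made neutropenic with cyclophosphamide 200 mg/kg i.p. plus 5-fluorouracil 150 mg/kg i.v. 1 day before challenge. Infected i.v. via the lateral tail vein with 1 × 10⁴ CFU of hemacytometer-counted sporangiospores in 0.2 ml saline. Ceftazidime 5 mg/day s.c. on days 1–7. Oral treatment started 24 h after challenge; 10 mice per group; checked daily for 20 days; Kaplan-Meier mean survival time, log-rank test.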

[8] = tested on: Cunninghamella bertholletiae; assay: Antifungal activity against Cunninghamella bertholletiae UTHSC 05-2275 infected in neutropenic OF1 mouse assessed as decreased fungal load in brain at 40 mg/kg, po qd administered 1 day post infection measured after 4 to 5 days relative to untreated control; design: dose 40 mg/kg; in short: as §2
[9] = tested on: Cunninghamella bertholletiae; assay: Antifungal activity against Cunninghamella bertholletiae UTSCH 05-2275 infected in diabetic OF1 mouse assessed as decreased fungal load in kidney at 80 mg/kg, po qd administered 1 day post infection measured after 4 to 5 days relative to untreated control; design: dose 80 mg/kg
In short: (§5)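 Male OF1 mice (mean 30 g) made diabetic with a single i.p. dose of streptozocin 210 mg/kg; blood glucose >250 mg/dl at day 10 qualified. Ceftazidime 5 mg/day s.c. given on days 1–7. Challenge by lateral tail vein with 1 × 10⁵ CFU sporangiospores in 0.2 ml saline. Oral dosing once daily for 7 days, starting 1 day after challenge. Untreated controls. Ten mice per group.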

[10] = tested on: Cunninghamella bertholletiae; assay: Antifungal activity against Cunninghamella bertholletiae UTHSC 05-2275 infected in diabetic OF1 mouse assessed as increase in mouse survival rate at 60 mg/kg, po qd administered 1 day after infection for 7 days relative to untreated control; design: dose 60 mg/kg
In short: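 Male OF1 mice made diabetic with streptozocin 210 mg/kg i.p.; blood glucose above 250 mg/dl at day 10 required. Infected i.v. via the tail vein with 1 × 10⁵ CFU sporangiospores in 0.2 ml saline. Ceftazidime 5 mg/day s.c. on days 1–7. Oral once-daily treatment from day 1 for 7 days; 10 mice per group; followed for 20 days; Kaplan-Meier mean survival time, log-rank test.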

[11] = tested on: Cunninghamella bertholletiae; assay: Antifungal activity against Cunninghamella bertholletiae UTHSC 05-2275 infected in neutropenic OF1 mouse assessed as decreased fungal load in lung at 40 mg/kg, po qd administered 1 day post infection measured after 4 to 5 days relative to untreated control; design: dose 40 mg/kg; in short: as §2
[12] = tested on: Cunninghamella bertholletiae; assay: Antifungal activity against Cunninghamella bertholletiae UTHSC 05-2275 infected in neutropenic OF1 mouse assessed as increase in mouse survival rate at 60 mg/kg, po qd administered 1 day after infection for 7 days relative to untreated control; design: dose 60 mg/kg; in short: as §4
[13] = tested on: Cunninghamella bertholletiae; assay: Antifungal activity against Cunninghamella bertholletiae UTSCH 05-2275 infected in diabetic OF1 mouse assessed as decreased fungal load in kidney at 60 mg/kg, po qd administered 1 day post infection measured after 4 to 5 days relative to untreated control; design: dose 60 mg/kg
In short: (§6)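 Diabetic male OF1 mice (streptozocin 210 mg/kg i.p.; glucose above 250 mg/dl) were challenged i.v. with 1 × 10⁵ CFU sporangiospores. Oral once-daily dosing from day 1 for 7 days; 10 mice per group. Killed at day 5 (day 4 if moribund). About half of each organ homogenized in saline; serial 10-fold dilutions plated on PDA for 24 h at 35°C; log₁₀ CFU/g tissue.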

[14] = tested on: Cunninghamella bertholletiae; assay: Antifungal activity against Cunninghamella bertholletiae UTSCH 05-2275 infected in diabetic OF1 mouse assessed as decreased fungal load in brain at 60 mg/kg, po qd administered 1 day post infection measured after 4 to 5 days relative to untreated control; design: dose 60 mg/kg; in short: as §6
[15] = tested on: Cunninghamella bertholletiae; assay: Antifungal activity against Cunninghamella bertholletiae UTHSC 05-2275 infected in neutropenic OF1 mouse assessed as decreased fungal load in brain at 60 mg/kg, po qd administered 1 day post infection measured after 4 to 5 days relative to untreated control; design: dose 60 mg/kg; in short: as §2
[16] = tested on: Cunninghamella bertholletiae; assay: Antifungal activity against Cunninghamella bertholletiae UTSCH 05-2275 infected in diabetic OF1 mouse assessed as decreased fungal load in lung at 80 mg/kg, po qd administered 1 day post infection measured after 4 to 5 days relative to untreated control; design: dose 80 mg/kg; in short: as §5
[17] = tested on: Cunninghamella bertholletiae; assay: Antifungal activity against Cunninghamella bertholletiae UTSCH 05-2275 infected in diabetic OF1 mouse assessed lung at 60 mg/kg, po qd administered 1 day post infection measured after 4 to 5 days relative to untreated control; design: dose 60 mg/kg; in short: as §5

Compound | Activity [1] | Activity [2] | Activity [3] | Activity [4] | Activity [5] | Activity [6] | Activity [7] | Activity [8] | Activity [9] | Activity [10] | Activity [11] | Activity [12] | Activity [13] | Activity [14] | Activity [15] | Activity [16] | Activity [17]
C[C@@H]1[C@H](O)[C@@H](C)/C=C/C=C/C=C/C=C/C=C/C=C/C=C/[C@H](O[C@@H]2O[C@H](C)[C@@H](O)[C@H](N)[C@@H]2O)C[C@@H]2O[C@](O)(C[C@@H](O)C[C@@H](O)[C@H](O)CC[C@@H](O)C[C@@H](O)CC(=O)O[C@H]1C)C[C@H](O)[C@H]2C(=O)O [AMPHOTERICIN B] | Active | Active | Active | inactive | Active | inactive |  |  |  |  |  |  |  |  |  |  | 
CC[C@@H]([C@H](C)O)n1ncn(-c2ccc(N3CCN(c4ccc(OC[C@@H]5CO[C@@](Cn6cncn6)(c6ccc(F)cc6F)C5)cc4)CC3)cc2)c1=O [POSACONAZOLE] |  |  |  |  |  |  | Active | Active | Active | Active | Active | Active | Active | Active | Active | Active | Active
